RAM network inh – blocks the yeast RAM network; S. cerevisiae dse1pr::URA3 reporter, 5-FOA growth OD615, 2 d; analog-sensitive cbk1-as2 kinase mutant strain; 190,000 tested, 1.8% active; inhibition, % at 50 µM;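 active = inhibition above a set limit, 3 SD over mean compound inhibition, cut at about 8.4% in these data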;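 also: inhibition rescues growth on 5-FOA so higher OD means more RAM inhibition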
Yeast life ext – yeast lifespan extension | S. cerevisiae growth with nicotinamide, OD615; deaD strain in restrictive glucose medium | inhibition of the nicotinamide effect, % at 10 µM | 130,000 tested, 0.68% active;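 active = inhibition above a set limit, placed 3 SD over the median of all compounds, cut at about 26% in these data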
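Buffer or medium: CSMM-D glucose medium, restrictive; test system: modified budding yeast, DeaD strain; compound: single dose 10 µM compound, 0.25% DMSO; schedule: culture preincubation 4 h, compound exposure 48 h, both 30 °C; detection: optical density (absorbance) at 615 nm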
WT yeast gro inh – growth inhibition of WT yeast, mitochondrial fusion screen | inhibition, % at 10 µM | 190,000 tested, 2.1% active | mitochondrial fusion phenotypic screen, WT strain | AID 1362; in the data active = inhibition above about 58%; tested in S. cerevisiae
BB579 growth dn – chemicals that inhibit yeast BB579 growth in restrictive medium (lifespan-shortening candidates); S. cerevisiae BB579 growth, OD615, 48 h; inhibition, % at 10 µM; 140,000 tested, 0.51% active; AID 804;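 active = inhibition above a set limit, 3 SD over the mean compound inhibition, cut at about 44% in these data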
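System: DeaD yeast strain BB579; buffer or medium: CSMM-D dextrose restrictive medium; technique: OD at 615 nm; schedule: 4 h cell preincubation, 48 h compound exposure, 30 °C humidified; doses: single 10 µM dose; controls: amphotericin B 10 µg/mL, positive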
Of the large screens only hits and unclear results are named; the others gave an inactive call. Shown are actives, neighbours in structure and some others; about 4.3% of the full set was active somewhere.

O=C(COc1ccc(Cl)cc1Cl)NCCSc1ccc(Cl)cc1	RAM network inh 9.0
CCCCNC(=S)N1CCn2cccc2C1c1ccccc1 (centres undefined)	none (no result: Yeast life ext, BB579 growth dn)
CN(/N=C\c1ccc(O)c(O)c1)c1nc(-c2ccccc2)cc(-c2ccccc2)n1	WT yeast gro inh 71
O=C(O)C1CC=CCC1C(=O)NCc1ccc2c(c1)OCO2 (centres undefined)	none (no result: Yeast life ext)
CN(C)CCCN(C(=O)COc1ccc(Cl)cc1)c1nc2ccc(F)cc2s1	WT yeast gro inh 61 (no result: Yeast life ext, BB579 growth dn)
CN1CCN(c2ccc(Cl)cc2NC(=O)/C=C/c2ccc(F)cc2)CC1	WT yeast gro inh 82.7 (no result: Yeast life ext, BB579 growth dn)
On1c2c(c3c4nonc4ccc31)CCCC2	WT yeast gro inh 73.9 (no result: Yeast life ext)
CN1/C(=C/C2CC(=O)N(c3ccc([N+](=O)[O-])cc3)C2=O)C(C)(C)c2ccccc21 (centres undefined)	none
CC(=O)c1ccc(NC(=S)NC(C)c2ccc(Cl)cc2Cl)cc1 (centres undefined)	WT yeast gro inh 83.9 (no result: Yeast life ext, BB579 growth dn)
Cc1cc(NCCN2CCOCC2)n2ncc(-c3ccccc3)c2n1	Yeast life ext 42.4
CC(C)c1ccc(NC(=O)C(c2ccccc2)N2CC(=O)Nc3ccccc32)cc1 (centres undefined)	none
CCOc1ccc(NC(=S)N2CCc3cc(OC)c(OC)cc3C2COc2ccc3c(C)cc(=O)oc3c2)cc1 (centres undefined)	RAM network inh 9.9
COc1ccccc1NC(=S)NC(=O)c1c(-c2ccccc2Cl)noc1C	WT yeast gro inh 69.5 (no result: Yeast life ext, BB579 growth dn)
Cc1ccc(/C=C/C(=O)c2ccccc(=O)c2O)c(C)c1	BB579 growth dn 99
O=C(Nc1cccnc1)C(Cc1ccccc1)n1cccc1 (centres undefined)	none
COc1ccc(N(C)C(=S)Nc2ccc3nc(C)c(C)nc3c2)cc1	Yeast life ext 43
c1ccc(-c2ccccc2OCCOCCN2CCc3ccccc3C2)cc1	none (no result: Yeast life ext, BB579 growth dn)
CC(C)Nc1nc(Oc2cccc(Cl)c2Cl)cc(C(F)(F)F)n1	WT yeast gro inh 87
CCOc1cc(CNCCO)cc(Br)c1OCc1ccc(Cl)cc1Cl	BB579 growth dn 96
Cc1ccc(C)c(NC(=O)c2ccccc2O)c1	none
Cn1cc(/C=N/n2cnc3sc4c(c3c2=O)CCCC4)c2ccccc21	none
NC(=O)c1ccsc1NC(=O)CSc1nc2ccccc2c(=O)n1CCCO	RAM network inh 8.9
CC(=O)NS(=O)(=O)c1ccc(NC(=O)/C=C/c2ccccc2)cc1	none (no result: Yeast life ext, BB579 growth dn)
O=C(Nc1ccc(N2CCOCC2)cc1)Nc1ccc(Cl)c(Cl)c1	none
CC(C)CC(=O)NC(=S)Nc1nc(-c2ccc(Cl)cc2)cs1	none
O=c1c2ccccc2nc(SCc2ccncc2)n1CC1CCCO1 (centres undefined)	none (no result: Yeast life ext, BB579 growth dn)
COc1ccccc1N1CCN(C(=O)c2oc3ccc(F)cc3c2C)CC1	none
Cc1ccc(NC(=S)NC(=O)c2ccc(-c3ccc(Cl)cc3)o2)c(O)c1	RAM network inh 10
Cn1cc(C(=O)CCl)c2ccccc21	none (no result: Yeast life ext, BB579 growth dn)
CC(C)OC(=O)CSc1nnc(-c2ccc(Cl)cc2Cl)o1	none
CCCCc1n[nH]c(=S)n1Cc1ccccc1	none (no result: Yeast life ext, BB579 growth dn)
Clc1cccc(Cl)c1/C=C/c1nc2ccccc2[nH]1	WT yeast gro inh 81
CCc1c(O)c(/C(C)=N\O)c(=O)n(-c2ccccc2)c1-c1ccccc1	none
Cn1ccnc1C(=O)c1ccc(S(=O)(=O)N2CCCC2)cc1	none (no result: Yeast life ext, BB579 growth dn)
Cc1cc(C)cc(N(CC(=O)NCc2ccc3c(c2)OCO3)C(=O)CCC(=O)Nc2ccccn2)c1	none
O=C(COC(=O)c1ccc(CNS(=O)(=O)c2ccc(F)c(Cl)c2)cc1)NCC1CCCCC1	RAM network inh 9.0
Cc1ccc(-n2cc(CNCCc3cscn3)c(-c3ccc(F)cc3)n2)cc1	WT yeast gro inh 69 (no result: Yeast life ext, BB579 growth dn)
COc1ccc2cc(C#N)c(N3CCN(C(=O)c4ccccc4C)CC3)nc2c1	RAM network inh 8.8 (no result: Yeast life ext, BB579 growth dn)
O=C1Nc2ccc(F)cc2C12Nc1ccccc1-c1nnc(SCc3ccccc3)nc1O2 (centres undefined)	none
COn1c2c(c3c4nonc4ccc31)CCCC2	none
Cc1cc(N2CCN(c3ccccc3)CC2)nc(-n2nc(C)cc2C)n1	WT yeast gro inh 72.0
O=C(CSc1ncnc2scc(-c3ccccc3)c12)N1CCN(c2ccccc2F)CC1	none
CCC(=O)Nc1sc(Cc2ccccc2)c(C)c1C(N)=O	WT yeast gro inh 74 (no result: Yeast life ext, BB579 growth dn)
CC(=O)c1ccc(N2Cc3ccccc3C3(CCOCC3)C2=N)cc1	none (no result: Yeast life ext, BB579 growth dn)
Cc1cc(C)n(CC(O)CN2c3ccccc3Sc3ccccc32)n1 (centres undefined)	WT yeast gro inh 73
Clc1cccc(-c2ccc(CNCCCN3CCOCC3)o2)c1	none (no result: Yeast life ext, BB579 growth dn)
C=CCn1c(N)cc(=O)nc1SC(C)C(=O)Nc1cccc2ccccc12 (centres undefined)	none (no result: Yeast life ext)
Cc1oc(-c2ccc3c(c2)OCCO3)cc1C(=O)O	BB579 growth dn 90 (no result: Yeast life ext)
COc1ccccc1C(=O)OCc1c(F)cccc1Cl	none
O=C(NCC1CCCO1)C(c1cccs1)N(Cc1cccs1)C(=O)c1ccc(-c2ccccc2)[nH]1 (centres undefined)	RAM network inh 8.4
O=C(CCc1ccccc1)NC(=S)Nc1ccccc1Br	WT yeast gro inh 75.0 (no result: Yeast life ext, BB579 growth dn)
Cn1c(N)c(C(=O)COC(=O)CSc2ccc(Cl)cc2)c(=O)n(C)c1=O	none
O=C(CNC(=O)c1ccc(Cl)cc1)NCC(F)(F)F	none
Cc1ccccc1NC(=O)CSc1nc(COc2ccccc2)nc2ccccc12	RAM network inh 9.7
CC(=O)/C(=N\Nc1ccc(C)cc1)N1CCOCC1	BB579 growth dn 92
Cc1[nH]n(-c2ccccc2)c(=O)c1/C=N/N1C(=O)c2ccc3c4c(ccc(c24)C1=O)CC3	BB579 growth dn 79.1
O=P(COCCOCCOCP(=O)(c1ccccc1)c1ccccc1)(c1ccccc1)c1ccccc1	none (no result: Yeast life ext, BB579 growth dn)
CN=C1S/C(=C\c2cc(C)n(-c3ccccc3F)c2C)C(=O)N1C	WT yeast gro inh 73
O=c1c(Cl)c(Cl)cnn1-c1ccccc1	Yeast life ext 40.2
CCSc1nnc(NC(=O)C2(C)Cc3ccccc3C(=O)O2)s1 (centres undefined)	Yeast life ext 37
CC(C)CC(COCc1ccc(Cl)cc1)N1CCN(C(=O)c2ccc(Cl)cc2Cl)CCC1=O (centres undefined)	RAM network inh 9.4
COc1ccccc1NC(=O)C1=C(C)NC2=C(C(=O)CC(c3ccc(OC)c(OC)c3)C2)C1c1coc2ccccc2c1=O (centres undefined)	RAM network inh 9.8
CC1=NN(c2ccc(C)cc2C)C(=O)C1C(c1ccccc1)C1C(=O)N(c2ccc(C)cc2C)N=C1C (centres undefined)	WT yeast gro inh 73
CCCC(=O)NC(c1cccs1)c1cc([N+](=O)[O-])c2cccnc2c1O (centres undefined)	BB579 growth dn 47
COc1ccc(-n2c(C)cc(/C=C3/SC(=S)N(C)C3=O)c2C)cc1	none
CC(=O)Nc1ccc(S(=O)(=O)NCCC(=O)OCCN2C(=O)c3ccccc3C2=O)cc1	WT yeast gro inh 73
O=C(Cc1c(F)cccc1Cl)Nc1nc2ccccc2s1	none (no result: Yeast life ext, BB579 growth dn)
O=C1c2cccc3c(O)ccc(c23)C(=O)N1Cc1ccccc1	none
N=c1c2c(n(Cc3ccc(F)cc3)c3c1CCC3)CCC2	WT yeast gro inh 66
Cc1cc(C)cc(NC(=O)CSc2nnc(-c3ccccc3Br)o2)c1	RAM network inh 11
O=C(CCNC(=O)c1ccccc1Cl)Nc1nc(-c2ccccc2Cl)cs1	none
O=C(CCCN1C(=O)c2cccnc2C1=O)Nc1ccc(Br)cc1	none (no result: Yeast life ext, BB579 growth dn)

From PubChem
